Measured values from ChEMBL document CHEMBL4266038, “Total Synthesis of Xanthoangelol B and Its Various Fragments: Toward Inhibition of Virulence Factor Production of Staphylococcus aureus” (J Med Chem, 2018).
Calls of active or inactive are those of the source. The rule behind the calls is not given here.

Experiments:
[1] = system: Staphylococcus aureus subsp. aureus USA300; assay: Inhibition of methicillin-resistant Staphylococcus aureus USA300 SaeRS assessed as reduction in alpha-hemolysin mediated hemolysis of human erythrocytes at 8 uM after 8 hrs by ELISA
Outline: (§1)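 Overnight cultures of wild-type USA300 or the saeS mutant were diluted 1:100 in TSB and grown to OD600 = 1. Cells at 5x10^5/ml were grown with compound for 8 h at 37 °C, 250 rpm. Supernatants were mixed 1:1 with 5% DPBS-washed human RBC for 30 min, then centrifuged, and hemolysis was read at OD540. Experiments were run in triplicate.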

[2] = system: Staphylococcus aureus subsp. aureus USA300; assay: Inhibition of methicillin-resistant Staphylococcus aureus USA300 SaeRS assessed as reduction in alpha-hemolysin mediated hemolysis of human erythrocytes at 4 uM after 8 hrs by ELISA; outline: as §1
[3] = system: Staphylococcus aureus subsp. aureus USA300; assay: Inhibition of methicillin-resistant Staphylococcus aureus USA300 SaeRS Tn551 deletion mutant assessed as reduction in alpha-hemolysin mediated hemolysis of human erythrocytes at 15 uM after 8 hrs by ELISA relative to control; outline: as §1
[4] = system: Staphylococcus aureus subsp. aureus USA300; assay: Inhibition of methicillin-resistant Staphylococcus aureus USA300 SaeRS Tn551 deletion mutant assessed as reduction in alpha-hemolysin mediated hemolysis of human erythrocytes at 8 uM after 8 hrs by ELISA relative to control; outline: as §1

Row | SMILES | inhibition [1] | inhibition [2] | inhibition [3] [%] | inhibition [4] [%]
1 | C=C(C)C(O)CC/C(C)=C/Cc1c(O)ccc(C(=O)CC(O)c2ccc(O)cc2)c1O (stereo unspecified) | Active | Active | 87.4 | –
2 | C=C(C)C(O)CC/C(C)=C/Cc1c(O)ccc(C(=O)/C=C/c2ccc(O)cc2)c1O (stereo unspecified) [XANTHOANGELOL B] | Active | Active | – | 86.9
